Columns and labels:
[1] = target: T1, Retinoic acid receptor beta (Homo sapiens) (UniProt P10826); assay: Relative transcriptional activation in CV-1 cells expressing RAR beta receptor compared to ATRA; Not detectable; assay type: functional, cell-based; details: Cercopithecidae
T1 sequence (whole entry): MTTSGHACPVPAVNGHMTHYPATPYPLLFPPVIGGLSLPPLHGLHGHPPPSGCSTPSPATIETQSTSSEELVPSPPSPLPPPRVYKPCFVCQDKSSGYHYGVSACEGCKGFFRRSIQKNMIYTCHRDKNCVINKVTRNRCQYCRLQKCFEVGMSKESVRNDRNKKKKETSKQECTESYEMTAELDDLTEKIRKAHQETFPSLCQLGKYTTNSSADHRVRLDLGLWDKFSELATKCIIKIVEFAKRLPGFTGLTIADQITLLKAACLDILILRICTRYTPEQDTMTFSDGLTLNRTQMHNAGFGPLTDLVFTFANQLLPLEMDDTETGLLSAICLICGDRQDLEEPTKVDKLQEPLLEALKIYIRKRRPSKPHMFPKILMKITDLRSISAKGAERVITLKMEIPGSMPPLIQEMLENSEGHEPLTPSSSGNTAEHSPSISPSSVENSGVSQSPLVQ

[2] = system: HL-60; assay: Effective dose for induction of HL-60 cell differentiation; assay type: functional, Homo sapiens
In short: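 HL-60 cells treated with retinoid. Differentiation scored by the CD11b marker. Activity expressed relative to ATRA, as EC30/ATRA EC30.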

[3] = target: T1, Retinoic acid receptor beta (Homo sapiens); assay: Inhibition of [3H]ATRA-Hl60 binding to Retinoic acid receptor beta relative to ATRA; Not detectable
In short: (§1)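 Competitive binding at individual RAR subtypes, run with [3H]ATRA as radioligand. Affinity is given as IC50 relative to that of ATRA.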

[4] = target: T2, Retinoic acid receptor gamma (Homo sapiens) (UniProt P13631); assay: Relative transcriptional activation in CV-1 cells expressing RAR gamma receptor compared to ATRA; Not detectable; assay type: functional, cell-based; details: Cercopithecidae
T2 sequence (whole entry): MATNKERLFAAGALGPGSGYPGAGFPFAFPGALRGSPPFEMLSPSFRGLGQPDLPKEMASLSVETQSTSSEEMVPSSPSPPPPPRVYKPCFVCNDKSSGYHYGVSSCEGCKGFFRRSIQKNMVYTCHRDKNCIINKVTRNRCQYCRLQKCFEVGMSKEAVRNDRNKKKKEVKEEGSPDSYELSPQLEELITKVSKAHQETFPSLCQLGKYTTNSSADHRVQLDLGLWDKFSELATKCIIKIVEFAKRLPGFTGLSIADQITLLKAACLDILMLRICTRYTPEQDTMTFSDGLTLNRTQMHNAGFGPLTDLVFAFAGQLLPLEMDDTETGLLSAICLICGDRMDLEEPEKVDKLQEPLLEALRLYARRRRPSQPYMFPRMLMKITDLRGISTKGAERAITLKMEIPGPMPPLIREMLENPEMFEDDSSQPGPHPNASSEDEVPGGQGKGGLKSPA

[5] = target: T2, Retinoic acid receptor gamma (Homo sapiens); assay: Inhibition of [3H]ATRA-Hl60 binding to Retinoic acid receptor gamma relative to ATRA; Not detectable; in short: as §1
[6] = target: T3, Retinoic acid receptor alpha (Homo sapiens) (UniProt P10276); assay: Relative transcriptional activation in CV-1 cells expressing RAR alpha receptor compared to ATRA; Not detectable; assay type: functional, cell-based; details: Cercopithecidae
T3 sequence (whole entry): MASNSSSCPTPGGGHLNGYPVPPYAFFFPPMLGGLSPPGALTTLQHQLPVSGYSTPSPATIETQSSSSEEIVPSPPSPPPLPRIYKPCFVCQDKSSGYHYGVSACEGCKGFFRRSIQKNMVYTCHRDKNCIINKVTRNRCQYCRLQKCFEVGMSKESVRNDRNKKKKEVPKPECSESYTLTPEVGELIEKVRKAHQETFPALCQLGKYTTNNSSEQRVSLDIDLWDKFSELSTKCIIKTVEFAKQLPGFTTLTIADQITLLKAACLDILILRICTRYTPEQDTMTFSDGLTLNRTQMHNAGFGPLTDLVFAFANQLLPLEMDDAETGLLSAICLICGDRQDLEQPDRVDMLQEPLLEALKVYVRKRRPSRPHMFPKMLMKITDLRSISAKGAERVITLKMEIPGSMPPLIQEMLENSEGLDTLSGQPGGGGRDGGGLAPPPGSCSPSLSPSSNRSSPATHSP

[7] = target: T2, Retinoic acid receptor gamma (Homo sapiens); assay: Relative transcriptional activation in CV-1 cells expressing RAR gamma receptor compared to ATRA; assay type: functional, cell-based; details: Cercopithecidae
[8] = target: T1, Retinoic acid receptor beta (Homo sapiens); assay: Relative transcriptional activation in CV-1 cells expressing RAR beta receptor compared to ATRA; assay type: functional, cell-based; details: Cercopithecidae
[9] = target: T1, Retinoic acid receptor beta (Homo sapiens); assay: Inhibition of [3H]ATRA-Hl60 binding to Retinoic acid receptor beta relative to ATRA; in short: as §1
[10] = target: T3, Retinoic acid receptor alpha (Homo sapiens); assay: Relative transcriptional activation in CV-1 cells expressing RAR alpha receptor compared to ATRA; assay type: functional, cell-based; details: Cercopithecidae
[11] = target: T2, Retinoic acid receptor gamma (Homo sapiens); assay: Inhibition of [3H]ATRA-Hl60 binding to Retinoic acid receptor gamma relative to ATRA; in short: as §1

SMILES	Relative EC30 [1] [nM]	Relative IC50 [3] [nM]	Relative EC30 [4] [nM]	Relative IC50 [5] [nM]	Relative EC30 [6] [nM]	Relative EC30 [7] [nM]	Relative EC30 [8] [nM]	Relative IC50 [9] [nM]	Relative EC30 [10] [nM]	Relative IC50 [11] [nM]	ED30 [2] [nM]
Cc1ccc(C)c(-n2nc(-c3ccc(-c4ccc(C(=O)O)cc4)[nH]3)cc2C(C)C)c1	> 10000	> 1000	> 10000	> 1000	> 10000						>10000
CC1=C(/C=C/C(C)=C/C=C/C(C)=C/C(=O)O)C(C)(C)CCC1 [TRETINOIN]											1.5

Continued, in another order:

Relative EC30 [1] [nM]	Relative IC50 [3] [nM]	Relative EC30 [4] [nM]	Relative IC50 [5] [nM]	Relative EC30 [6] [nM]	Relative EC30 [7] [nM]	Relative EC30 [8] [nM]	Relative IC50 [9] [nM]	Relative EC30 [10] [nM]	Relative IC50 [11] [nM]	SMILES	ED30 [2] [nM]
			> 1000		14	1.8	660	0.19		CC(C)c1cc(-c2ccc(-c3ccc(C(=O)O)cc3)[nH]2)nn1C(C)C	0.27
					2.3	0.63	110	0.22	70	CC(C)c1cc(-c2ccc(-c3ccc(C(=O)O)cc3)[nH]2)nn1C(C)(C)C	0.05
	> 1000		> 1000		88	15		1		CC(C)c1cc(-c2ccc(-c3ccc(C(=O)O)cc3)[nH]2)nn1CC(F)(F)F	0.62
